For orientation: IC50 means the concentration at which inhibition is half-maximal. By inhibition is commonly meant the relative decrease from the control value, in per cent.

The test system of one assay is NCI-H128. In words: In Vitro cytotoxicity against human lung cancer cell line (H128). The class given is functional, cell-based. In short, it runs like this:
(§1)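 Cells grown in RPMI 1640 with 10% heat-inactivated FBS and penicillin-streptomycin, at 37 °C under 5% CO2. Seeding density set per line from growth curves. Eight concentrations diluted from DMSO stock, 4 days exposure. MTT added for 4 h, formazan dissolved in DMSO, absorbance at 550 nm. […] Three or more determinations.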

The subject of the next assay is MKN-45. The experiment in a line: In Vitro cytotoxicity against human stomach cancer cell line (MKN45). The assay is classed as functional, cell-based. In short, it runs like this: as §1
Assay [1] concerns the target Acetylcholinesterase (Homo sapiens) (UniProt P22303). In words: Percent inhibition of acetylcholinesterase using ATCh1 as a substrate. Details: concentration or dose not given beside the values. To be noted: concentration not given here. In short, it runs like this:
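AChE (0.05 unit) with 10 mM DTNB and compound at 2 µM in 0.1 M potassium phosphate pH 8.0, preincubated 15 min at 37 °C. Reaction started with 85 µM acetylthiocholine iodide, 15 min at 37 °C. Absorbance at 412 nm, expressed as percent of colour without compound. Three or more determinations.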

The subject of a further assay is SK-BR-3. In words: In Vitro cytotoxicity against human breast cancer cell line (SK-BR-3). The assay is classed as functional, cell-based. In short, it runs like this: as §1
A further assay deals with T1, DNA topoisomerase 1 (Mus musculus, UniProt Q04750).
T1 sequence (Q04750 whole entry): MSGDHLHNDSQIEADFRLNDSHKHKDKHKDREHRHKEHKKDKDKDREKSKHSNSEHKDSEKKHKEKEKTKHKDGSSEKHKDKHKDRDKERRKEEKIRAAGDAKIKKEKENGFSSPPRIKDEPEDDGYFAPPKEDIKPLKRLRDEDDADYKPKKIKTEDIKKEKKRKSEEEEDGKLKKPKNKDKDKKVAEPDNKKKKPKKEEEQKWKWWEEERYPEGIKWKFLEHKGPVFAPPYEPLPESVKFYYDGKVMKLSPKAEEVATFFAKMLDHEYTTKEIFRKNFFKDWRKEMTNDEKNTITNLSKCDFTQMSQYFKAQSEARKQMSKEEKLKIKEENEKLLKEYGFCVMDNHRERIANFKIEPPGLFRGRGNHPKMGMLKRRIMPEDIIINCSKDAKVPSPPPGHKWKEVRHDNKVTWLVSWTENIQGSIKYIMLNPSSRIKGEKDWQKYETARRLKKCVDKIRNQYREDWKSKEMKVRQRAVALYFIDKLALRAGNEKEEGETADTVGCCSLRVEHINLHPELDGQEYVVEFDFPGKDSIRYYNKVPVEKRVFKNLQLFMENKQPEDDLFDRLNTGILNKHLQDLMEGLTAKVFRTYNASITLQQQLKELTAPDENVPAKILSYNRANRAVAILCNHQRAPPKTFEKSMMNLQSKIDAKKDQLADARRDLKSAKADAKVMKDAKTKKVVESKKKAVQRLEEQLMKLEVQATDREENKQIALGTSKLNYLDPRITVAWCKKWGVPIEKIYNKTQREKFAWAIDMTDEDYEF
The experiment in a line: Average concentration to cause 50% inhibition of topo 1 using the cleavable complex assay.

For a further assay, the system named is A549. In words: In Vitro cytotoxicity against human lung cancer cell line (A549). The class given is functional, cell-based. In short, it runs like this: as §1
The next assay relates to SK-OV-3. In words: In Vitro cytotoxicity against human ovarian cancer cell line (SK-OV-3). The assay is classed as functional, cell-based. In short, it runs like this: as §1
A further assay relates to WiDr. The experiment in a line: In Vitro cytotoxicity against human colon cancer cell line (WiDr). The class given is functional, cell-based. In short, it runs like this:
as §1

Assay [2] is described as follows: Percentage of inhibition rate (IR) against WiDr xenografts in nude mice at a dose of 10 umol/kg. The assay is classed as functional, Mus musculus. In short, it runs like this:
(§2)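 Treatment started about 3 weeks after transplant, at tumor weight 100 to 200 mg. 12 mice per group. Suspended in 0.5% CMC aqueous solution, given i.p. q4d×8 at 10 µmol/kg per injection. Calipers, V = 1/2 × a × b2. Read-outs on day 28: MTW, RTG (MTW28/MTW0), IR = (1 − RTG treated/RTG control) × 100. PR means 50% or greater regression.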

The nature of assay [3]: Percentage of complete regression (CR) against WiDr xenografts in nude mice at a dose of 10 umol/kg. The assay is classed as functional, Mus musculus. In short, it runs like this:
as §2

The nature of assay [4]: Percentage of 50% or greater regression (PR) against WiDr xenografts in nude mice at a dose of 10 umol/kg. The assay is classed as functional, Mus musculus. In short, it runs like this:
as §2

The nature of assay [5]: Antitumor activity against MTW28 WiDr xenografts in nude mice at a dose of 10 umol/kg. The class given is functional, Mus musculus. In short, it runs like this:
as §2

Assay [6] can be described thus: Relative tumor growth (RTG), calculated by dividing MTW28 by that on day 0 (MTW0) against WiDr xenografts in nude mice at a dose of 10 umol/kg. The assay is classed as functional, Mus musculus. In short, it runs like this: as §2
A short description of assay [7]: Antitumor activity against MTW0 WiDr xenografts in nude mice at a dose of 10 umol/kg. The class given is functional, Mus musculus. In short, it runs like this:
as §2

Acetylcholinesterase (Homo sapiens), sequence (P22303 whole entry): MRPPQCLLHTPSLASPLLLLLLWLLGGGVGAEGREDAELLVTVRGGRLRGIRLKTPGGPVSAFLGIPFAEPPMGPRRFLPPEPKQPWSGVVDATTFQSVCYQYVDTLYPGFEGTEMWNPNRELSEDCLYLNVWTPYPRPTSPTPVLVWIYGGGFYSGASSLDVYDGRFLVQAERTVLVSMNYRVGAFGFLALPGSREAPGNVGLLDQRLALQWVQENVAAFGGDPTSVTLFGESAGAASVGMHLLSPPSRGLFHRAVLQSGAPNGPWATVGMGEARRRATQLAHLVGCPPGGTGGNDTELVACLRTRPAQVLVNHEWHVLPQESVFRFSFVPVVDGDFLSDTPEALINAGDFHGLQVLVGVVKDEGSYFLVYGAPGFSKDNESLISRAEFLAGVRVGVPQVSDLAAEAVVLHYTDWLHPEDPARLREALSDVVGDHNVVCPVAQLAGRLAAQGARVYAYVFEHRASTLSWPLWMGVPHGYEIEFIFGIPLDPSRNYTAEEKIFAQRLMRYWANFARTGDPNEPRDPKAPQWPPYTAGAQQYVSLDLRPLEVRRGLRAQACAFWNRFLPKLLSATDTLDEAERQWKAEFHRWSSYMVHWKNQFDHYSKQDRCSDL

In the case of `CC[C@@]1(O)C(=O)OCc2c1cc1n(c2=O)Cc2cc3ccccc3nc2-1` [CAMPTOTHECIN], the IC50 in the assay with NCI-H128 worked out at 0.018 µM; with MKN-45, 0.017 µM; in the assay with SK-BR-3, 0.02 µM; against DNA topoisomerase 1 it was 40 µM; in the assay with A549, 0.014 µM; in the assay on SK-OV-3, 0.02 µM. Further, the IC50 in the assay on WiDr was found to be 0.017 µM. Besides, in assay [1], the inhibition stood at 23%.
For the compound `CCN1CCOc2ccc3nc4c(cc3c21)Cn1c-4cc2c(c1=O)COC(=O)[C@]2(O)CC`, the IC50 was found to be 0.013 µM in the assay with NCI-H128; 0.019 µM in the assay with MKN-45; 0.016 µM in the assay on SK-BR-3; 12 µM at DNA topoisomerase 1; 0.017 µM in the assay with A549; 0.019 µM with SK-OV-3. This compound also had a half-inhibitory concentration (IC50) in the assay on WiDr of 0.021 µM. In [1], the inhibition worked out at 9%.
In assay [2], `CCc1c2c(nc3ccc(O)cc13)-c1cc3c(c(=O)n1C2)COC(=O)[C@]3(O)CC` [7-ETHYL-10-HYDROXYCAMPTOTHECIN] showed an IR of 98.2%. Further, the IC50 in the assay on NCI-H128 turned out to be 0.006 µM; in the assay on MKN-45 it was 0.008 µM; in the assay on SK-BR-3, 0.004 µM; against DNA topoisomerase 1 it was 4 µM; with A549, 0.016 µM; in the assay on SK-OV-3 it was 0.011 µM. Moreover, in the assay with WiDr, the IC50 amounted to 0.014 µM. In [1], the inhibition is 13%. This compound also came in with a CR in [3] of 75%. The compound further returned a PR in [4] of 8%. Moreover, the Activity in [5] is given as 27 mg; in assay [7], 177 mg. In addition, the RTG in assay [6] is 0.15.
For `CC[C@@]1(O)C(=O)OCc2c1cc1n(c2=O)Cc2cc3c4c(ccc3nc2-1)OCCN4CCN`, the IC50 in the assay with NCI-H128 was 0.174 µM; with MKN-45, 0.536 µM; in the assay on SK-BR-3, 0.417 µM; at DNA topoisomerase 1 it was 133 µM; in the assay on A549 it was 0.507 µM; in the assay on SK-OV-3, 0.533 µM. In addition, the IC50 in the assay with WiDr was 0.415 µM. Besides, in assay [1], the inhibition came to 17%.
In the case of `CC[C@@]1(O)C(=O)OCc2c1cc1n(c2=O)Cc2cc3c4c(cc(CN(C)C)c3nc2-1)OCCN4`, the half-maximal inhibitory concentration (IC50) is 8.5 µM in the assay with NCI-H128; 9.57 µM in the assay with MKN-45; 8.07 µM in the assay on A549; 8.63 µM in the assay with SK-OV-3; 3.19 µM in the assay with WiDr.
As to `CC[C@@]1(O)C(=O)OCc2c1cc1n(c2=O)Cc2cc3c4c(ccc3nc2-1)OCCN4CC#N`, the 50% inhibitory concentration (IC50) in the assay on NCI-H128 is 0.014 µM; in the assay with MKN-45, 0.04 µM; in the assay on SK-BR-3 it was 0.017 µM; at DNA topoisomerase 1, 16 µM; in the assay on A549 it was 0.037 µM; in the assay on SK-OV-3, 0.032 µM. In the assay with WiDr, this compound came in with an IC50 of 0.03 µM. In addition, the inhibition in [1] was determined as 20%.
Take `CCc1c2c(nc3ccc4c(c13)NCCO4)-c1cc3c(c(=O)n1C2)COC(=O)[C@]3(O)CC`: the IR in assay [2] is 98.6%. Besides, the IC50 came out at 0.007 µM in the assay on NCI-H128; 0.02 µM in the assay with MKN-45; 0.013 µM in the assay with SK-BR-3; 5 µM at DNA topoisomerase 1; 0.014 µM in the assay on A549; 0.014 µM in the assay on SK-OV-3. In the assay on WiDr, this compound had an IC50 of 0.016 µM. Also, the inhibition in assay [1] came out at 12%. This compound came in with a CR in assay [3] of 75%. The same compound returned a PR in assay [4] of 25%. The figures for the Activity in assay [5] and in assay [7] were 21 mg and 176 mg, respectively. Also, the RTG in [6] is reported as 0.12.
On to `CC[C@@]1(O)C(=O)OCc2c1cc1n(c2=O)Cc2cc3c4c(ccc3nc2-1)OCCN4`, for which the IC50 came to 0.013 µM in the assay with NCI-H128; 0.02 µM in the assay on MKN-45; 0.019 µM with SK-BR-3; 41 µM against DNA topoisomerase 1; 0.023 µM in the assay on A549; 0.028 µM with SK-OV-3. The same compound had an IC50 with WiDr of 0.023 µM. Besides, the inhibition in [1] was determined as 13%.
`CC[C@@]1(O)C(=O)OCc2c1cc1n(c2=O)Cc2cc3c4c(ccc3nc2-1)OCCN4C`: the IC50 is 0.01 µM with NCI-H128; 0.019 µM in the assay on MKN-45; 0.025 µM in the assay with SK-BR-3; 21 µM on DNA topoisomerase 1; 0.021 µM with A549; 0.026 µM in the assay with SK-OV-3. Moreover, in the assay on WiDr, the IC50 was 0.023 µM. The inhibition in assay [1] turned out to be 14%.
On to `CCc1c2c(nc3ccc4c(c13)N(C)CCO4)-c1cc3c(c(=O)n1C2)COC(=O)[C@]3(O)CC`, for which the IC50 in the assay with NCI-H128 was 0.076 µM; in the assay on MKN-45, 0.152 µM; with SK-BR-3, 0.107 µM; on DNA topoisomerase 1 it was 1600 µM; in the assay on A549 it was 0.085 µM; with SK-OV-3, 0.142 µM. The compound also came in with an IC50 with WiDr of 0.135 µM. Moreover, the inhibition in [1] was 19%.
With `CC[C@@]1(O)C(=O)OCc2c1cc1n(c2=O)Cc2cc3c(CN(C)C)c(O)ccc3nc2-1` [TOPOTECAN], the IC50 in the assay on NCI-H128 amounted to 0.031 µM; in the assay on MKN-45, 0.038 µM; in the assay on SK-BR-3 it was 0.026 µM; in the assay with A549 it was 0.054 µM; in the assay on SK-OV-3, 0.048 µM; with WiDr, 0.056 µM. Moreover, the inhibition in assay [1] is 20%.
As to `CC[C@@]1(O)C(=O)OCc2c1cc1n(c2=O)Cc2cc3c4c(cc(CN5CCOCC5)c3nc2-1)OCCN4`, the IC50 in the assay on NCI-H128 came out at 7.44 µM; in the assay on MKN-45, 15.4 µM; with A549, 9.59 µM; with SK-OV-3, 10.6 µM; with WiDr, 5.34 µM.

(Values after ChEMBL document CHEMBL1134474, “Synthesis and biological evaluation of novel A-ring modified hexacyclic camptothecin analogues” (J Med Chem, 2001).)
